Compound activity: PubChem, Broad Institute
IDH1 mut inh: inhibitors of IDH1 R132H reductase, primary screen, biochemical, plate reader, single point; AID 624101, 2012; inhibition, % at 10 µM; 0.18% of 70,000 active; diaphorase/resazurin fluorescence, 60 min; Isocitrate dehydrogenase [NADP] cytoplasmic (Homo sapiens), O75874; in the data active = inhibition above about 34%; inconclusive = no clear call, values can overlap the other calls; inactive = below about 11%;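 also: 0% = DMSO and 100% = no enzyme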
Target sequence (O75874 whole entry R132H): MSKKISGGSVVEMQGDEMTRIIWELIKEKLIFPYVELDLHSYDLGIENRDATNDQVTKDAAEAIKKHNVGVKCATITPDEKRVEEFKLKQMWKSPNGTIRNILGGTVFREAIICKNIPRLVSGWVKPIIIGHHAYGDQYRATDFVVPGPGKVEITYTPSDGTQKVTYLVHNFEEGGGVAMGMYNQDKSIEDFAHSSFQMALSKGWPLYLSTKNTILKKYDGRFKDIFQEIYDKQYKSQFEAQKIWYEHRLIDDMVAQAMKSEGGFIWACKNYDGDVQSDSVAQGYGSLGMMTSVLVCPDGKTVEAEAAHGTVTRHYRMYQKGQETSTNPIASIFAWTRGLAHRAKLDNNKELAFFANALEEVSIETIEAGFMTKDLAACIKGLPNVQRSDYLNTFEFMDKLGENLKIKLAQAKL
T cruzi growth-1: T. cruzi intracellular proliferation inhibitors, primary screen, cell-based, beta-gal Tulahuen parasites, NIH3T3 host, luminescence. T. cruzi beta-gal in NIH3T3, GalScreen luminescence, 90 h. inhibition, % at 8.34 µM. 5.9% of 77,000 active. AID 624255, 2012;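 active = mean inhibition above about 93%, with at least 55% of replicates each passing it, limit read from the data, passing the limit was not always enough; inconclusive = only one of those two conditions holds; inactive = neither condition holds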
Pf Dd2 inh: P. falciparum Dd2 growth inhibitors, primary screen, SYBR Green fluorescence, single dose replicates; AID 1159554, 2015; 72 h; hits give low values; activity change, % at 10 µM; 2.3% of 94,000 active; in the data active = activity change below about -80%; inconclusive = no clear call, values can overlap the other calls
GASC1 inh: inhibitors of GASC-1 (KDM4C) histone demethylase, primary screen, biochemical, single concentration HTS. Lysine-specific demethylase 4C (Homo sapiens), Q9H3R0. GST-KDM4C 2-372, H3K9me3 peptide, LANCE TR-FRET. inhibition, % at 12.5 µM. 0.15% of 96,000 active;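 active = mean replicate inhibition above about 25%, with at least 55% of replicates also reaching it, limit read from the data, passing the limit was not always enough; inconclusive = only one of those two conditions met; inactive = neither condition met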
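reagent = H3K9me3 peptide substrate, Fe(II), 2-oxoglutarate | system = GST-tagged GASC-1 (JMJD2C) catalytic fragment, aa 2-372 | amount = enzyme final amount 10 nM | read-out = Fall in 671/618 emission ratio as inhibition | medium = HEPES buffer, pH 7.5, plus ascorbate | schedule = 30 min reaction, 60 min detection, RT | measured by = LANCE TR-FRET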
T cruzi growth-2: T. cruzi intracellular proliferation inhibitors, confirmation, cell-based, NIH3T3 host, beta-gal parasite, luminescence, cherry-pick; shares compounds with T cruzi growth-1; T. cruzi beta-gal in NIH3T3, GalScreen luminescence, 90 h; inhibition, % at 8.35 µM; 72% of 5,600 active; AID 651739, 2012;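 active = mean replicate inhibition above about 95% and at least 55% of replicates individually reaching it, limit read from the data; inconclusive = only one of the two criteria is met; inactive = neither criterion is met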
T cruzi growth-3: inhibitors of intracellular T. cruzi replication, confirmation, NIH3T3 host cells, beta-gal parasites, cherry-pick, set 2. inhibition, % at 2.09 µM. T. cruzi beta-gal in NIH3T3, GalScreen luminescence, 90 h. shares compounds with T cruzi growth-1. AID 651740, 2012. 21% of 5,600 active;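 active = mean inhibition above about 95%, with at least 55% of replicates also reaching it, limit read from the data; inconclusive = meets just one of the two conditions; inactive = meets neither condition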;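 also: plate controls were neutral control median for no effect and positive control median for full effect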
3T3 cytotox: cytotoxicity in mouse NIH/3T3 fibroblasts, confirmation, cytotoxicity control for T. cruzi proliferation inhibitor project, cell-based, cherry-pick, single point. NIH/3T3 viability, CellTiter-Glo ATP luminescence, 90 h. cytotoxicity (signal decrease), % at 8.35 µM. 14% of 5,600 active. shares compounds with T cruzi growth-1;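 active = mean signal decrease across replicates above about 35% based on untreated-well scatter, with enough replicates individually passing, limit read from the data; inconclusive = no rule stated though some were filed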;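 also: 0% = median of neutral control wells and 100% = median of positive control wells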
3T3 cytotox 2: NIH/3T3 fibroblast cytotoxicity, confirmation, cytotoxicity control, cell-based, cherry-pick, single point, set 2 | inhibition, % at 24.9 µM | 56% of 5,600 active | NIH/3T3 viability, CellTiter-Glo ATP luminescence, 90 h | AID 651744, 2012 | shares compounds with T cruzi growth-1;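 active = mean loss of cell viability signal at or above a set limit, and enough replicates individually reaching it; inconclusive = meets only the mean limit or only the replicate share; inactive = meets neither condition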;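 also: 0% = median of neutral control wells and 100% = median of positive control wells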
Active calls of the source: *; ? = inconclusive; . = not tested or not shown. Most compounds without a hit are left out; they make up all but 5.8% or so of the library.

SMILES	IDH1 mut inh	T cruzi growth-1	Pf Dd2 inh	GASC1 inh	T cruzi growth-2	T cruzi growth-3	3T3 cytotox	3T3 cytotox 2
COC(=O)c1ccc(CSc2nnc(CN3CCOCC3)n2C)cc1	0	.	.	.	.	.	.	.
CCCNC(=O)N(C)C[C@H]1Oc2cc(C#Cc3cccc(F)c3)ccc2S(=O)(=O)N([C@@H](C)CO)C[C@@H]1C	4	116*	-40	-1	112*	49	-4	66*
C[C@@H]1CCCCO[C@H](CN(C)C)[C@H](C)CN([C@H](C)CO)C(=O)c2cc(NS(=O)(=O)c3ccc(Cl)cc3)ccc2O1	2	39	-16	-1	.	.	.	.
O=C(Cn1c2ccccc2n2ncnc12)c1ccc(-c2ccccc2)cc1	-1	.	.	.	.	.	.	.
C[C@@H]1CCCCO[C@@H](CN(C)Cc2ccccc2)[C@H](C)CN([C@H](C)CO)C(=O)c2cc(NS(=O)(=O)c3ccc(Cl)cc3)ccc2O1	.	90	-26	-1	.	.	.	.
CCC(=O)N(C)C[C@@H]1Oc2cc(C#CCN(C)C)ccc2S(=O)(=O)N([C@@H](C)CO)C[C@H]1C	2	102*	2	19	102*	80	-6	-7
C[C@H](O)C#Cc1cnc2c(c1)C(=O)N([C@@H](C)CO)C[C@@H](C)[C@@H](CN(C)C(=O)Nc1ccc(F)cc1)O2	.	7	50	.	.	.	.	.
Cc1ccc(S(=O)(=O)Nc2ccc3c(c2)C(=O)N([C@@H](C)CO)C[C@@H](C)[C@H](CN(C)S(=O)(=O)c2ccc(C)cc2)OCCCC[C@H](C)O3)cc1	.	?	-64	-3	106*	69	6	58*
C[C@H](CO)N1C[C@H](C)[C@@H](CN(C)Cc2ccc3c(c2)OCO3)Oc2ncc(/C=C/c3ccccc3)cc2C1=O	-3	92	-59	7	.	.	.	.
COc1ccc(NC(=O)N(C)C[C@H]2OCCCC[C@H](C)Oc3ccc(NS(=O)(=O)c4ccccc4)cc3C(=O)N([C@@H](C)CO)C[C@H]2C)cc1	-3	.	-64	0	.	.	.	.
C[C@@H]1CN([C@@H](C)CO)C(=O)c2cc(NC(=O)Cc3ccccc3)ccc2O[C@H]1CN(C)CC1CCCCC1	.	?	-7	1	65	6	-16	2
C[C@@H]1CN([C@@H](C)CO)S(=O)(=O)c2ccc(C3=CCCC3)cc2O[C@H]1CN(C)C(=O)C1CCCCC1	.	?	-22	-1	91	60	26	41*
Cn1c(SCC(=O)c2ccc([N+](=O)[O-])cc2)nnc1-c1cccnc1	0	.	.	.	.	.	.	.
Cc1cccc(S(=O)(=O)N2CCCCN3[C@H](CO)[C@@H](c4ccc(C#CC5CC5)cc4)[C@H]3C2)c1	.	94	-32	-1	.	.	.	.
O=S(=O)(c1ccc(F)cc1)N1C[C@@H]2[C@H](c3ccccc31)[C@H](CO)N2Cc1ccc2c(c1)OCO2	.	101*	-23	-4	107*	83	29	-3
CC(C)NC(=O)Nc1ccc2c(c1)C(=O)N([C@@H](C)CO)C[C@@H](C)[C@H](CN(C)C(=O)NC1CCCCC1)OCCCC[C@@H](C)O2	2	97*	-51	-2	38	-5	10	-1
C[C@@H]1CN([C@H](C)CO)C(=O)c2cc(NS(C)(=O)=O)ccc2O[C@H]1CN(C)Cc1ccc(Oc2ccccc2)cc1	-2	75	1	1	.	.	.	.
C[C@@H]1CCCCO[C@@H](CN(C)CC2CC2)[C@@H](C)CN([C@H](C)CO)C(=O)c2cc(NC(=O)Nc3ccccc3)ccc2O1	.	97*	-84*	-1	39	3	-2	7
C[C@H](CO)N1C[C@H](C)[C@H](CN(C)Cc2ccc3c(c2)OCO3)Oc2ncc(/C=C/c3ccccc3)cc2C1=O	1	111*	-66	-1	98*	64	28	103*
C[C@H](CO)N1C[C@H](C)[C@H](CN(C)C(=O)Nc2cc(F)ccc2F)Oc2cc(C#CC3CCCC3)ccc2S1(=O)=O	0	.	-39	-1	.	.	.	.
C[C@H](CO)N1C[C@H](C)[C@@H](CN(C)Cc2ccc(Cl)c(Cl)c2)Oc2c(NC(=O)Nc3ccc(C(F)(F)F)cc3)cccc2C1=O	1	?	-18	-1	31	-22	7	5
C[C@H]1CN([C@@H](C)CO)C(=O)c2cccc(NC(=O)Nc3ccc(C(F)(F)F)cc3)c2O[C@H]1CN(C)Cc1ccc(Cl)c(Cl)c1	.	?	-32	-2	98*	105*	13	103*
C[C@H]1CN([C@@H](C)CO)C(=O)c2cc(NC(=O)Nc3ccc(C(F)(F)F)cc3)ccc2O[C@@H]1CN(C)Cc1ccc(-c2ccccc2)cc1	.	113*	2	3	108*	40	3	104*
C[C@@H]1CN([C@H](C)CO)C(=O)c2cccc(NC(=O)NC3CCCCC3)c2O[C@H]1CN(C)Cc1ccc(Oc2ccccc2)cc1	.	?	-11	0	98*	108*	-14	104*
O=S(=O)(c1ccccc1F)N1CCCCN2[C@H](C1)[C@@H](c1ccc(-c3cccnc3)cc1)[C@@H]2CO	.	76	22	4	.	.	.	.
Cc1ccc(S(=O)(=O)Nc2ccc3c(c2)CC(=O)N([C@H](C)CO)C[C@H](C)[C@@H](CN(C)Cc2ccc4c(c2)OCO4)O3)cc1	0	106*	-60	4	104*	99*	-32	25*
CC(C)C#Cc1ccc2c(c1)O[C@H](CN(C)Cc1cccnc1)[C@@H](C)CN([C@@H](C)CO)S2(=O)=O	.	93*	-63	1	108*	102*	42*	106*
CN(C)CC#Cc1ccc([C@@H]2[C@@H](CO)N3CCCCN(S(=O)(=O)c4ccccc4F)C[C@H]23)cc1	.	111*	-4	2	98*	24	1	85*
C[C@@H]1CCCCO[C@H](CN(C)S(C)(=O)=O)[C@H](C)CN([C@@H](C)CO)C(=O)c2cc(NS(=O)(=O)c3ccc(Cl)cc3)ccc2O1	4	60	-23	0	.	.	.	.
